Test results published in ChEMBL document CHEMBL1144069, “Cytotoxic activities of hypocretenolides from Leontodon hispidus” (J Nat Prod, 1999).
Activity calls are given as the source filed them. The calls are words filed in the database; no cut-off is given here.

How the values were obtained:
Assay type in all cases: functional, cell-based
GTB = assay: Cytotoxicity against human GTB cells at 0.01 to 2.0 uM after 5 hrs by MTT assay
In short: (§1)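 Leukemic cells at 0.5 × 10^6 cells/mL in RPMI were exposed to 0.01–2.00 µM compound (0.1% final DMSO) at 37 °C and 5% CO2. Viability was measured as MTT formazan, dissolved in DMSO and read at 550 and 630 nm. Three wells per point, on three separate days (n = 9). IC50 was taken graphically from per-experiment dose curves.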

HL-60 [1] = assay: Cytotoxicity against human HL-60 cells at 0.01 to 2.0 uM after 5 hrs by MTT assay; in short: as §1
A-431 [2] = assay: Cytotoxicity against human A431 cells at 0.25 to 2.0 uM after 24 hrs by [3H]thymidine incorporation assay
In short: (§2)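 Adherent tumor cells (100 µL at 1 × 10^6 cells/mL) were overlaid with 100 µL of medium containing compound in the 0.25–4.00 µM range (0.1% final DMSO). The medium control had no compound. Cells were incubated for 24, 48 or 72 h at 37 °C and 5% CO2, then pulsed 24 h with 3H-thymidine. They were harvested onto glass filters and counted by liquid scintillation. Three wells per point, on three separate days (n = 9). IC50 was taken graphically.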

A-431 [3] = assay: Cytotoxicity against human A431 cells at 0.25 to 2.0 uM after 48 hrs by [3H]thymidine incorporation assay; in short: as §2
A-431 [4] = assay: Cytotoxicity against human A431 cells at 0.25 to 2.0 uM after 72 hrs by [3H]thymidine incorporation assay; in short: as §2
HEp-2 [5] = assay: Cytotoxicity against human HEP2 cells at 0.25 to 2.0 uM after 24 hrs by [3H]thymidine incorporation assay; in short: as §2
HEp-2 [6] = assay: Cytotoxicity against human HEP2 cells at 0.25 to 2.0 uM after 48 hrs by [3H]thymidine incorporation assay; in short: as §2
HEp-2 [7] = assay: Cytotoxicity against human HEP2 cells at 0.25 to 2.0 uM after 72 hrs by [3H]thymidine incorporation assay; in short: as §2
MCF7 [8] = assay: Cytotoxicity against human MCF7 cells at 0.25 to 2.0 uM after 24 hrs by [3H]thymidine incorporation assay; in short: as §2
MCF7 [9] = assay: Cytotoxicity against human MCF7 cells at 0.25 to 2.0 uM after 48 hrs by [3H]thymidine incorporation assay; in short: as §2
MCF7 [10] = assay: Cytotoxicity against human MCF7 cells at 0.25 to 2.0 uM after 72 hrs by [3H]thymidine incorporation assay; in short: as §2
OVCAR-3 [11] = assay: Cytotoxicity against human OVCAR-3 cells at 0.25 to 2.0 uM after 24 hrs by [3H]thymidine incorporation assay; in short: as §2
OVCAR-3 [12] = assay: Cytotoxicity against human OVCAR-3 cells at 0.25 to 2.0 uM after 48 hrs by [3H]thymidine incorporation assay; in short: as §2
OVCAR-3 [13] = assay: Cytotoxicity against human OVCAR-3 cells at 0.25 to 2.0 uM after 72 hrs by [3H]thymidine incorporation assay; in short: as §2
SK-MEL-28 [14] = assay: Cytotoxicity against human SK MEL28 cells at 0.25 to 2.0 uM after 24 hrs by [3H]thymidine incorporation assay; in short: as §2
SK-MEL-28 [15] = assay: Cytotoxicity against human SK MEL28 cells at 0.25 to 2.0 uM after 48 hrs by [3H]thymidine incorporation assay; in short: as §2
SK-MEL-28 [16] = assay: Cytotoxicity against human SK MEL28 cells at 0.25 to 2.0 uM after 72 hrs by [3H]thymidine incorporation assay; in short: as §2
SK37 [17] = assay: Cytotoxicity against human SK37 cells at 0.25 to 2.0 uM after 24 hrs by [3H]thymidine incorporation assay; in short: as §2
SK37 [18] = assay: Cytotoxicity against human SK37 cells at 0.25 to 2.0 uM after 48 hrs by [3H]thymidine incorporation assay; in short: as §2
SK37 [19] = assay: Cytotoxicity against human SK37 cells at 0.25 to 2.0 uM after 72 hrs by [3H]thymidine incorporation assay; in short: as §2
SW872 [20] = assay: Cytotoxicity against human SW872 cells at 0.25 to 2.0 uM after 24 hrs by [3H]thymidine incorporation assay
In short: (§3)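 Adherent tumour cells at 1 × 10^6 cells/mL (100 µL per well) overlaid with an equal volume of medium carrying test substance across 0.25–4.00 µM. Medium-only controls. Incubated 24, 48 or 72 h at 37 °C, 5% CO2, then pulsed 24 h with 3H-thymidine and harvested onto glass filters for scintillation counting. Final DMSO 0.1%. Triplicate wells, three days (n = 9). IC50 read graphically from each experiment's dose curve.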

SW872 [21] = assay: Cytotoxicity against human SW872 cells at 0.25 to 2.0 uM after 48 hrs by [3H]thymidine incorporation assay; in short: as §3
SW872 [22] = assay: Cytotoxicity against human SW872 cells at 0.25 to 2.0 uM after 72 hrs by [3H]thymidine incorporation assay; in short: as §3
ZR-75-1 [23] = assay: Cytotoxicity against human ZR-75-1 cells at 0.25 to 2.0 uM after 24 hrs by [3H]thymidine incorporation assay; in short: as §3
ZR-75-1 [24] = assay: Cytotoxicity against human ZR-75-1 cells at 0.25 to 2.0 uM after 48 hrs by [3H]thymidine incorporation assay; in short: as §3
ZR-75-1 [25] = assay: Cytotoxicity against human ZR-75-1 cells at 0.25 to 2.0 uM after 72 hrs by [3H]thymidine incorporation assay; in short: as §3
[26] = Cytotoxicity against human GTB cells after 5 hrs by MTT assay; in short: as §1
HL-60 [27] = assay: Cytotoxicity against human HL-60 cells after 5 hrs by MTT assay; details: HL-60, 5 h; in short: as §1
A-431 [28] = assay: Cytotoxicity against human A431 cells after 24 hrs by [3H]thymidine incorporation assay; in short: as §2
A-431 [29] = assay: Cytotoxicity against human A431 cells after 48 hrs by [3H]thymidine incorporation assay; in short: as §2
A-431 [30] = assay: Cytotoxicity against human A431 cells after 72 hrs by [3H]thymidine incorporation assay; in short: as §2
HEp-2 [31] = assay: Cytotoxicity against human HEP2 cells after 24 hrs by [3H]thymidine incorporation assay; in short: as §2
HEp-2 [32] = assay: Cytotoxicity against human HEP2 cells after 48 hrs by [3H]thymidine incorporation assay; in short: as §2
HEp-2 [33] = assay: Cytotoxicity against human HEP2 cells after 72 hrs by [3H]thymidine incorporation assay; in short: as §2
MCF7 [34] = assay: Cytotoxicity against human MCF7 cells after 24 hrs by [3H]thymidine incorporation assay; in short: as §2
MCF7 [35] = assay: Cytotoxicity against human MCF7 cells after 48 hrs by [3H]thymidine incorporation assay; in short: as §2
MCF7 [36] = assay: Cytotoxicity against human MCF7 cells after 72 hrs by [3H]thymidine incorporation assay; in short: as §2
OVCAR-3 [37] = assay: Cytotoxicity against human OVCAR-3 cells after 24 hrs by [3H]thymidine incorporation assay; in short: as §2
OVCAR-3 [38] = assay: Cytotoxicity against human OVCAR-3 cells after 48 hrs by [3H]thymidine incorporation assay; in short: as §2
OVCAR-3 [39] = assay: Cytotoxicity against human OVCAR-3 cells after 72 hrs by [3H]thymidine incorporation assay; in short: as §2
[40] = Cytotoxicity against human SK MEL28 cells after 24 hrs by [3H]thymidine incorporation assay; details: SK-MEL-28; in short: as §2
[41] = Cytotoxicity against human SK MEL28 cells after 48 hrs by [3H]thymidine incorporation assay; details: SK-MEL-28; in short: as §2
[42] = Cytotoxicity against human SK MEL28 cells after 72 hrs by [3H]thymidine incorporation assay; details: SK-MEL-28; in short: as §2
[43] = Cytotoxicity against human SK37 cells after 24 hrs by [3H]thymidine incorporation assay; in short: as §2
[44] = Cytotoxicity against human SK37 cells after 48 hrs by [3H]thymidine incorporation assay; in short: as §2
[45] = Cytotoxicity against human SK37 cells after 72 hrs by [3H]thymidine incorporation assay; in short: as §2
SW872 [46] = assay: Cytotoxicity against human SW872 cells after 24 hrs by [3H]thymidine incorporation assay; in short: as §2
SW872 [47] = assay: Cytotoxicity against human SW872 cells after 48 hrs by [3H]thymidine incorporation assay; in short: as §2
SW872 [48] = assay: Cytotoxicity against human SW872 cells after 72 hrs by [3H]thymidine incorporation assay; in short: as §3
ZR-75-1 [49] = assay: Cytotoxicity against human ZR-75-1 cells after 24 hrs by [3H]thymidine incorporation assay; in short: as §3
ZR-75-1 [50] = assay: Cytotoxicity against human ZR-75-1 cells after 48 hrs by [3H]thymidine incorporation assay; in short: as §3
ZR-75-1 [51] = assay: Cytotoxicity against human ZR-75-1 cells after 72 hrs by [3H]thymidine incorporation assay; in short: as §3

With C=C1C(=O)O[C@]23C[C@H]1CCC(CO[C@H]1O[C@@H](CO)[C@H](O)[C@@H](O)[C@@H]1O)=C2C(=O)C=C3C the Activity (GTB) was “inactive”, the Activity (HL-60 [1]) was “inactive” and the Activity (A-431 [2]) was “inactive”. The Activity (A-431 [3]) was “inactive”, the Activity (A-431 [4]) was “inactive” and the Activity (HEp-2 [5]) was “inactive”. For the same molecule, the Activity (HEp-2 [6]) was “inactive”, the Activity (HEp-2 [7]) was “inactive” and the Activity (MCF7 [8]) was “inactive”. The Activity (MCF7 [9]) was “inactive”, the Activity (MCF7 [10]) was “inactive” and the Activity (OVCAR-3 [11]) was “inactive”. The Activity (OVCAR-3 [12]) was “inactive”, the Activity (OVCAR-3 [13]) was “inactive” and the Activity (SK-MEL-28 [14]) was “inactive”. The Activity (SK-MEL-28 [15]) was “inactive”, the Activity (SK-MEL-28 [16]) was “inactive” and the Activity (SK37 [17]) was “inactive”. The Activity (SK37 [18]) was “inactive”, the Activity (SK37 [19]) was “inactive” and the Activity (SW872 [20]) was “inactive”. For the same molecule, the Activity (SW872 [21]) was “inactive”, the Activity (SW872 [22]) was “inactive” and the Activity (ZR-75-1 [23]) was “inactive”. The Activity (ZR-75-1 [24]) was “inactive” and the Activity (ZR-75-1 [25]) was “inactive”.

For C=C1C(=O)O[C@]23C[C@H]1CCC(CO)=C2C(=O)C=C3C, the IC50 [26] was 0.26 µM, the IC50 (HL-60 [27]) was 0.26 µM and the IC50 (A-431 [28]) was 1.5 µM. For the same molecule, the IC50 (A-431 [29]) was 1.3 µM, the IC50 (A-431 [30]) was 0.9 µM and the IC50 (HEp-2 [31]) was 1.5 µM. The IC50 (HEp-2 [32]) was 1.3 µM, the IC50 (HEp-2 [33]) was 1.1 µM and the IC50 (MCF7 [34]) was 0.8 µM. The IC50 (MCF7 [35]) was 0.7 µM, the IC50 (MCF7 [36]) was 1 µM and the IC50 (OVCAR-3 [37]) was 1.9 µM. The IC50 (OVCAR-3 [38]) was 2.1 µM, the IC50 (OVCAR-3 [39]) was 1.8 µM and the IC50 [40] was 2.8 µM. The IC50 [41] was 2.6 µM, the IC50 [42] was 1.2 µM and the IC50 [43] was 3.2 µM. The IC50 [44] was 2.4 µM, the IC50 [45] was 1.8 µM and the IC50 (SW872 [46]) was 3.1 µM. For the same molecule, the IC50 (SW872 [47]) was 2.2 µM, the IC50 (SW872 [48]) was 2.8 µM and the IC50 (ZR-75-1 [49]) was 0.6 µM. For the same molecule, the IC50 (ZR-75-1 [50]) was 0.9 µM and the IC50 (ZR-75-1 [51]) was 1 µM.
